From ChEMBL document CHEMBL4052820, “RNA G-Quadruplexes in Kirsten Ras (KRAS) Oncogene as Targets for Small Molecules Inhibiting Translation” (J Med Chem, 2017) come the findings set out here.

Active and inactive are the calls of the source. The calls are words filed in the database; no cut-off is given here.

Series [1] concerns PANC-1. Put plainly: Downregulation of KRAS mRNA expression in human PANC1 cells at 1.6 uM after 6 to 24 hrs by qRT-PCR method relative to control. The format is functional. In outline:
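Panc-1 cells were seeded at 18 × 10^3/well and treated the next day. Total RNA was extracted 6 and 24 h later. cDNA was made with oligo-dT plus random hexamers and M-MLV reverse transcriptase (1 h, 37 °C). Multiplex probe qPCR measured KRAS against HPRT and β2-microglobulin (50 cycles: 10 s 95 °C, 60 s 58 °C).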
(In general: Quantitative PCR measures a nucleic acid by following its amplification.)

Series [2] relates to PANC-1. Put plainly: Induction of apoptosis in human PANC1 cells assessed as activation of caspase-3/7 at 0.8 to 1.6 uM. The format is functional, cell-based. In outline:
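Caspase-3/7 activity in treated Panc-1 cells was read with a homogeneous fluorogenic caspase-3/7 kit per the manufacturer.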

A short description of series [3]: Drug uptake in cytoplasm of human PANC1 at 3 uM after 4 hrs by Syto-14 fluorescent dye-based confocal microscopic method. The format is ADME.
Series [4] deals with PANC-1. In words: Induction of apoptosis in human PANC1 cells at 1.6 uM after 72 hrs by annexin V/propidium iodide staining-based flow cytometric method (reference value: 1.2%). The format is functional. A digest of the protocol:
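Panc-1 cells were exposed to 1.6 μM compound for 72 h, stained with FITC-annexin V and propidium iodide, and apoptotic cells counted by flow cytometry.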
(In general: A flow cytometer gives signals particle by particle.)

For series [5], the species on record is Homo sapiens. Put plainly: Stabilization of human KRAS utr-z G-quadruplex RNA assessed as change in melting temperature at 1 to 4 ligand to RNA ratio after 1 hr by UV-visible spectrophotometer. A digest of the protocol:
(§1)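 UV-melting curves of the G4 RNA were recorded at 260 and 296 nm in a 0.5 cm cuvette, in 50 mM Tris-HCl pH 7.4, 100 mM KCl. Ligand was tested at ligand/G4 ratio r = 1, 2 and 4. ΔTM is the TM increase over RNA alone.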

Series [6] is described as follows: Binding affinity to human KRAS utr-4 G-quadruplex RNA by fluorescence titration method.
Series [7] relates to PANC-1. In words: Inhibition of metabolic activity in human PANC1 cells after 72 hrs by resazurin assay. The format is functional, cell-based. The settings on record: PANC-1, 72 h. A digest of the protocol: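 Panc-1 cells were seeded at 10 × 10^3/well, treated after 1 day, incubated 72 h, then assayed with resazurin for metabolic activity. IC50 was reported.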
(Resazurin is reduced to fluorescent resorufin, in cell work by metabolically active cells.)

Series [8] is described as follows: Binding affinity to WC RNA hairpin (unknown origin) by fluorescence titration method.
Series [9] is described as follows: Selectivity ratio of Kd for WC RNA hairpin (unknown origin) to Kd for human KRAS utr-4 G-quadruplex RNA.
Series [10] can be described thus: Selectivity ratio of Kd for WC RNA hairpin (unknown origin) to Kd for human KRAS utr-z G-quadruplex RNA.
Series [11] is filed under the species Homo sapiens. In words: Stabilization of human KRAS 5'-UTR G-quadruplex RNA in human PANC1 cells assessed as inhibition of translation by measuring levels of KRAS protein at 1.6 uM after 48 hrs by Western blot method relative to control. The format is cell-based. Set-up: scale not given: the % may be the effect or the level left. In outline: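 Panc-1 lysates (15 μg protein) were run on 12% SDS-PAGE and transferred to nitrocellulose. Membranes were blocked with 5% BSA in PBS-0.05% Tween and probed overnight at 4 °C with rabbit polyclonal anti-KRAS (1:250) and mouse anti-actin. HRP-conjugated secondaries were applied for 1 h, with chemiluminescent detection.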

Series [12] in a line: Binding affinity to human KRAS utr-1 G-quadruplex RNA by fluorescence titration method. In outline: (§2)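 KD was obtained from fluorescence titrations of ligand with G4 RNA in 50 mM Tris-HCl, pH 7.4, 100 mM KCl.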
The species entered for series [13] is Homo sapiens. Put plainly: Stabilization of human KRAS utr-1 G-quadruplex RNA assessed as change in melting temperature at 1 to 4 ligand to RNA ratio after 1 hr by UV-visible spectrophotometer. In outline: as §1
For series [14], the species on record is Homo sapiens. In words: Stabilization of human KRAS utr-c G-quadruplex RNA assessed as change in melting temperature at 1 to 4 ligand to RNA ratio after 1 hr by UV-visible spectrophotometer. A digest of the protocol:
as §1

Series [15] can be described thus: Selectivity ratio of Kd for WC RNA hairpin (unknown origin) to Kd for human KRAS utr-1 G-quadruplex RNA.
For series [16], the species on record is Homo sapiens. In words: Stabilization of human KRAS 5'-UTR G-quadruplex RNA transfected in human PANC1 cells assessed as inhibition of translation at 0.3 to 1.6 uM preincubated for 6 hrs followed by transfection measured after 48 hrs by dual-glo luciferase reporter gene assay. Type of series: cell-based. In outline: (§3)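 Panc-1 cells (20 × 10^3) were treated the next day for 6 h. They were then transfected with jet-PEI using 10 ng Renilla reporter under the KRAS promoter including the 5′-UTR, plus 200 ng Firefly plasmid under a G4-mutated HRAS promoter. Dual-Glo luminescence was read 48 h later. Renilla/Firefly is given as T/C × 100 against untreated cells.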

A short description of series [17]: Drug uptake in human PANC1 cells at 3 uM after 4 hrs by flow cytometric method. The format is ADME, cell-based. Particulars: panc-1, 4 h. In outline: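 Panc-1 cells were seeded at 5 × 10^4/well and exposed the next day to 3 μM compound for 4 h. Cells were trypsinized, resuspended in PBS and analysed at once by flow cytometry (488 nm excitation, FL3 680 nm, log scale), at least 10^4 cells per sample, gated on FSC/SSC.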

Series [18] in a line: Binding affinity to human KRAS promoter G-quadruplex DNA by fluorescence titration method.
Series [19] in a line: Binding affinity to human KRAS utr-z G-quadruplex RNA by fluorescence titration method. A digest of the protocol: as §2
Series [20] is filed under the species Homo sapiens. In words: Stabilization of human KRAS 5'-UTR G-quadruplex RNA transfected in human PANC1 cells assessed as inhibition of translation at 0.07 to 0.33 uM preincubated for 6 hrs followed by transfection measured after 48 hrs by dual-glo luciferase reporter gene assay. The format is cell-based. A digest of the protocol: as §3
The species named for series [21] is Homo sapiens. In words: Stabilization of human KRAS 5'-UTR G-quadruplex RNA at 3'-end of CMV promoter transfected in human PANC1 cells assessed as inhibition of translation preincubated for 6 hrs followed by transfection measured after 48 hrs by dual-glo luciferase reporter gene assay. The format is cell-based. In outline:
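Renilla reporter pRL-CMV-UTR carries the 192-nt KRAS 5′-UTR inserted downstream of the CMV promoter. Panc-1 cells were pretreated 6 h (0–1.6 μM), then cotransfected (10 ng) with 200 ng Firefly plasmid under a G4-mutated HRAS promoter. Dual-Glo was read after 48 h, expressed as Renilla/Firefly T/C × 100.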

The subject of a further series is Cytomegalovirus. In words: Stabilization of CMV promoter lacking KRAS 5'-UTR G-quadruplex RNA transfected in human PANC1 cells assessed as inhibition of translation at 0.15 to 0.6 uM preincubated for 6 hrs followed by transfection measured after 48 hrs by dual-glo luciferase reporter gene assay. The format is cell-based. A digest of the protocol: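 Renilla reporter pRL-CMV lacks the KRAS 5′-UTR. Panc-1 cells were pretreated 6 h, then cotransfected (10 ng) with 200 ng Firefly plasmid under a G4-mutated HRAS promoter. Dual-Glo was read after 48 h, expressed as Renilla/Firefly T/C × 100 versus untreated cells.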

In series [22] the test system is PANC-1. In words: Inhibition of colony formation in human PANC1 cells at 0.25 to 0.5 uM after 18 days by methylene blue assay relative to control. The format is functional. In outline:
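Panc-1 cells were plated in 60 mm dishes with compound. After 18 days they were fixed and stained 10 min with 2.5% methylene blue in 50% ethanol. Colonies of more than 50 cells were counted.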

Series [23] is filed under the species Homo sapiens. Put plainly: Stabilization of human KRAS utr-1 G-quadruplex RNA assessed as change in melting temperature at 4 ligand to RNA ratio after 1 hr in presence of 5 or 10 fold excess 21 mer RNA duplex by UV-visible spectrophotometer. A digest of the protocol: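 The utr-1 G4 RNA was UV-melted with ligand at ligand/G4 ratio r = 4, with a 5- or 10-fold excess of 21-mer RNA duplex added to test quadruplex-over-duplex competition.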

Take `N=C(N)NCCNc1c2c(c(NCCNC(=N)N)c3sccc13)C(=O)c1ccccc1C2=O`: the outcome in the series with PANC-1 [1] and in the series on PANC-1 [2] was inactive.
With `N=C(N)NCCNc1c2c(c(NCCNC(=N)N)c3occc13)C(=O)c1ccccc1C2=O`, the result in the series with PANC-1 [1] and in the series on PANC-1 [2] was inactive. The Drug uptake entry in series [3] is listed as “Active”.
For orientation: ΔTm means the shift of the melting midpoint relative to a reference. Broadly, the Kd is the free concentration of one partner at which half of the binding sites on the other are occupied at equilibrium, for simple one-to-one binding. Usually IC50 stands for the point on the concentration scale where inhibition reaches its midpoint. For `NCCNc1c2c(c(NCCN)c3sccc13)C(=O)c1ccccc1C2=O`, the Activity in the series with PANC-1 [4] was 20.6%; in the series filed under Homo sapiens [11], under 10%. Further, the ΔTm in the series filed under Homo sapiens [5], in the series listed under Homo sapiens [13] and in the series listed under Homo sapiens [14] was under 20 °C each time. Further, the Kd in series [6] was 83 nM; in [8], 482 nM; in series [12], 91 nM; in series [18] it was 278 nM; in series [19] it was 294 nM. The compound also showed an IC50 with PANC-1 [7] of 900 nM. In addition, the Selectivity ratio in series [9], in series [10] and in series [15] was 2 to 6 in each case. In addition, the outcome with PANC-1 [1] was inactive. The result with PANC-1 [2] was Active. In addition, in the series listed under Homo sapiens [16], the inhibition result is “Dose-dependent effect”. The Drug uptake entry in series [17] is listed as “Active”.
Consider `NCCNc1c2c(c(NCCN)c3occc13)C(=O)c1ccccc1C2=O`, for which the inhibition result in the series listed under Homo sapiens [20], in the series filed under Homo sapiens [21] and in the series filed under Homo sapiens [16] was “Dose-dependent effect” each time. Also, the Activity in the series with PANC-1 [4] is 32.5%; in the series listed under Homo sapiens [11], under 10%; with PANC-1 [1], 50%. In addition, the ΔTm in the series filed under Homo sapiens [5], in the series filed under Homo sapiens [13] and in the series filed under Homo sapiens [14] was under 32 °C throughout. Also, the Kd in series [6] was found to be 96 nM; in series [8] it was 514 nM; in series [12], 75 nM; in series [18] it was 626 nM; in [19], 251 nM. Moreover, inhibition in the series with PANC-1 [7] was half-maximal at 260 nM (IC50). The Selectivity ratio in [9], in series [10] and in series [15] was 2 to 6 in each case. Moreover, the inhibition result with Cytomegalovirus is “inactive”. The Drug uptake entry in series [3] and in series [17] was “Active” in each case. Also, the outcome with PANC-1 [2] and in the series listed under Homo sapiens [23] was Active. Moreover, in the series on PANC-1 [22], the “inhibition (INH)” value is 80%.
